Test results taken from ChEMBL document CHEMBL2021767, “Library-based discovery and characterization of daphnane diterpenes as potent and selective HIV inhibitors in Daphne gnidium” (J Nat Prod, 2012).
Activity calls are given as the source filed them. No cut-off for these calls is given here.

Legend:
[1] = tested on: Human immunodeficiency virus 1; assay: Resistance factor, ratio of EC50 for multidrug-resistant HIV1 106-PR infected in HEK293T cells to wildtype HIV1 infected in HEK293T cells; assay type: functional, HEK-293T
Summary of the method: (§1)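 Resistance factor = EC50 against mutant virus (106-PR or 695-RT) divided by EC50 against wild-type; EC50s from 4-day HEK293T-transfection/HeLa-SxR5 co-culture with β-galactosidase read-out (405 nm), normalized to plate controls, curve-fitted.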

[2] = tested on: Human immunodeficiency virus 1; assay: Antiviral activity against multidrug-resistant HIV1 106-PR infected in HEK293T cells assessed as inhibition of viral replication after 4 days by beta-galactosidase reporter gene assay; assay type: functional, organism-based; details: Human immunodeficiency virus 1, 106-PR, HEK-293T, 96 h
Summary of the method: (§2)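 HEK293T transfected with proviral DNA (wild-type NL4-3 CXCR4-tropic or NL-AD87 CCR5-tropic, or multiresistant 106-PR protease-inhibitor or 695-RT RT-inhibitor mutants), then co-cultured 4 days with HeLa-SxR5 reporter cells (CD4, CCR5, endogenous CXCR4, LTR-LacZ) plus test substance; DMEM/10% FBS, 37 °C, 7% CO2. β-galactosidase colorimetric read at 405 nm, normalized to plate controls; EC50 from fitted dose-response curves.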

[3] = tested on: Human immunodeficiency virus 1; assay: Antiviral activity against wild type Human immunodeficiency virus 1 NL4-3 pseudotyped with VSV envelope infected in human HeLa-SxR5 cells assessed as inhibition of viral replication at 300 nM after 3 days by beta-galactosidase assay; assay type: functional, organism-based
Summary of the method: (§3)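 Pseudoparticles made by cotransfecting HEK293T with env-defective NL4-3 provirus plus plasmid for full-length NL4-3 Env or VSV envelope; supernatants harvested 2 days post-transfection, cleared by low-speed spin, used to transduce HeLa-SxR5 with or without compound at increasing concentrations; β-galactosidase activity measured 3 days later; means ± standard deviation.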

[4] = tested on: Human immunodeficiency virus 1; assay: Antiviral activity against wild type Human immunodeficiency virus 1 NL4-3 pseudotyped with HIV envelope infected in human HeLa-SxR5 cells assessed as inhibition of viral replication at 300 nM after 3 days by beta-galactosidase assay; assay type: functional, organism-based
Summary of the method: (§4)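 HEK293T cells cotransfected with an envelope-defective NL4-3-derived provirus plus a plasmid expressing full-length NL4-3 HIV envelope. Supernatants were harvested 2 days post-transfection, spun at low speed to clear debris, and used to transduce HeLa-SxR5 reporter cells (CD4/CCR5, endogenous CXCR4, HIV-LTR-LacZ) with or without compound. β-galactosidase was read colorimetrically at 405 nm 3 days later and normalised to positive and negative control wells as percent inhibition.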

[5] = tested on: Human immunodeficiency virus 1; assay: Antiviral activity against wild type Human immunodeficiency virus 1 NL4-3 pseudotyped with VSV envelope infected in human HeLa-SxR5 cells assessed as inhibition of viral replication at 65 nM after 3 days by beta-galactosidase assay; assay type: functional, organism-based; summary of the method: as §3
[6] = tested on: Human immunodeficiency virus 1; assay: Antiviral activity against multidrug-resistant HIV1 695-RT infected in HEK293T cells assessed as inhibition of viral replication after 4 days by beta-galactosidase reporter gene assay; assay type: functional, organism-based; details: Human immunodeficiency virus 1, 695-RT, HEK-293T, 96 h; summary of the method: as §2
[7] = tested on: Human immunodeficiency virus 1; assay: Resistance factor, ratio of EC50 for multidrug-resistant HIV1 695-RT infected in HEK293T cells to wildtype HIV1 infected in HEK293T cells; assay type: functional, HEK-293T; summary of the method: as §1
[8] = tested on: Human immunodeficiency virus 1; assay: Antiviral activity against wild type Human immunodeficiency virus 1 NL4-3 pseudotyped with HIV envelope infected in human HeLa-SxR5 cells assessed as inhibition of viral replication at 65 nM after 3 days by beta-galactosidase assay; assay type: functional, organism-based; summary of the method: as §4
PBMC [9] = assay: Down-regulation of CCR5 expression in PHA- and IL-2-stimulated human PBMC membranes at 20 nM after 48 hrs by flow cytometric analysis; assay type: functional, cell-based
Summary of the method: (§5)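 Healthy-donor PBMCs at 1 × 10^6 cells/mL in RPMI/10% FBS, activated 48 h with PHA 2.5 μg/mL and IL-2 300 IU/mL, then treated 48 h with 20 nM compound or vehicle (0.25% DMSO, 100 IU/mL IL-2). Sampled at 0, 2, 5, 24, 48 h; stained 40 min at 4 °C with FITC anti-CXCR4 or anti-CCR5, or PE anti-CD69, plus isotype controls; flow cytometry, % cells expressing each receptor.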

[10] = tested on: Human immunodeficiency virus 1; assay: Antiviral activity against CXCR4-tropic HIV1 NL4-3 infected in HEK293T cells assessed as inhibition of viral replication after 4 days by beta-galactosidase reporter gene assay; assay type: functional, organism-based; details: Human immunodeficiency virus 1, NL4-3, HEK-293T, 96 h; summary of the method: as §2
HEK-293T = assay: Cytotoxicity against human HEK293T cells after 4 days by Alamar blue assay; assay type: cell-based; details: 96 h
Summary of the method: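 Same culture set-up as the anti-HIV assay (HEK293T with HeLa-SxR5, DMEM/10% FBS, 37 °C, 7% CO2) but with no proviral DNA transfected; viability read with AlamarBlue after 4 days.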

[11] = tested on: Human immunodeficiency virus 1; assay: Antiviral activity against wild type Human immunodeficiency virus 1 NL4-3 pseudotyped with VSV envelope infected in human HeLa-SxR5 cells assessed as inhibition of viral replication after 3 days by beta-galactosidase assay; assay type: functional, organism-based; summary of the method: as §3
[12] = tested on: Human immunodeficiency virus 1; assay: Antiviral activity against CCR5-tropic HIV1 NL-AD87 infected in HEK293T cells assessed as inhibition of viral replication after 4 days by beta-galactosidase reporter gene assay; assay type: functional, organism-based; details: Human immunodeficiency virus 1, NL-AD87, HEK-293T, 96 h; summary of the method: as §2
PBMC [13] = assay: Down-regulation of CXCR4 expression in PHA- and IL-2-stimulated human PBMC membranes at 20 nM after 48 hrs by flow cytometric analysis; assay type: functional, cell-based; summary of the method: as §5
[14] = tested on: Human immunodeficiency virus 1; assay: Antiviral activity against wild type Human immunodeficiency virus 1 NL4-3 pseudotyped with HIV envelope infected in human HeLa-SxR5 cells assessed as inhibition of viral replication after 3 days by beta-galactosidase assay; assay type: functional, organism-based; summary of the method: as §3
PBMC [15] = assay: Upregulation of CD69 expression in PHA- and IL-2-stimulated human PBMC membranes at 20 nM after 48 hrs by flow cytometric analysis; assay type: functional, cell-based; summary of the method: as §5

Compound: CC(C)CN(C[C@@H](O)[C@H](Cc1ccccc1)NC(=O)O[C@H]1CO[C@H]2OCC[C@H]21)S(=O)(=O)c1ccc(N)cc1 [DARUNAVIR]
- Ratio EC50 [1]: >300
- EC50 [2]: 13700 nM

Compound: Cc1cccc(C)c1OCC(=O)N[C@@H](Cc1ccccc1)[C@@H](O)C[C@H](Cc1ccccc1)NC(=O)[C@H](C(C)C)N1CCCNC1=O [LOPINAVIR]
- Ratio EC50 [1]: 10
- EC50 [2]: 160 nM

Compound: enfuvirtide
- inhibition [3]: inactive
- inhibition [4]: Active

Compound: O=C1Nc2ccc(Cl)cc2[C@@](C#CC2CC2)(C(F)(F)F)O1 [EFAVIRENZ]
- inhibition [5]: Active
- EC50 [6]: 889 nM
- Ratio EC50 [7]: 222
- inhibition [8]: Active

Compound: COC(=O)N[C@H](C(=O)N[C@@H](Cc1ccccc1)[C@@H](O)CN(Cc1ccc(-c2ccccn2)cc1)NC(=O)[C@@H](NC(=O)OC)C(C)(C)C)C(C)(C)C [ATAZANAVIR]
- Ratio EC50 [1]: 7
- EC50 [2]: 324 nM

Compound: C=C(C)[C@]12C[C@@H](C)[C@@]34O[C@](c5ccccc5)(O[C@@H]1[C@@H]3[C@@H]1O[C@]1(CO)[C@@H](O)[C@]1(O)C(=O)C(C)=C[C@H]14)O2 [DAPHNETOXIN]
- Ratio EC50 [1]: 1
- Activity (PBMC [9]): Active
- EC50 [10]: 16.2 nM
- Activity (HEK-293T): Non-toxic
- EC50 [6]: 21 nM
- inhibition [11]: Dose-dependent effect
- EC50 [12]: 26.7 nM
- EC50 [2]: 22 nM
- Ratio EC50 [7]: 1
- Activity (PBMC [13]): Active
- inhibition [14]: Dose-dependent effect
- Activity (PBMC [15]): Active

Compound: Nc1ccn([C@@H]2CS[C@H](CO)O2)c(=O)n1 [LAMIVUDINE]
- EC50 [6]: > 20000 nM
- Ratio EC50 [7]: >300

Compound: C=C(C)[C@]12C[C@@H](C)[C@@]34O[C@](/C=C/C=C/CCCCC)(O[C@@H]1[C@@H]3[C@@H]1O[C@]1(CO)[C@@H](O)[C@]1(O)C(=O)C(C)=C[C@H]14)O2 [EXCOECARIA TOXIN]
- EC50 [10]: 1080 nM
- Activity (HEK-293T): Non-toxic
- EC50 [12]: 1570 nM

Compound: CC(C)(C)NC(=O)[C@@H]1C[C@@H]2CCCC[C@@H]2CN1C[C@@H](O)[C@H](Cc1ccccc1)NC(=O)[C@H](CC(N)=O)NC(=O)c1ccc2ccccc2n1 [SAQUINAVIR]
- Ratio EC50 [1]: 1
- EC50 [2]: 12 nM

Compound: C=C(C)[C@@]12O[C@@]3(c4ccccc4)O[C@@H]1[C@@H]1[C@@H]4O[C@]4(CO)[C@@H](O)[C@]4(O)C(=O)C(C)=C[C@H]4[C@@]1(O3)[C@H](C)[C@H]2OC(=O)/C=C/c1ccccc1 [GNIDICIN]
- EC50 [10]: 8.6 nM
- Activity (HEK-293T): Non-toxic
- EC50 [12]: 17.6 nM

Compound: Cc1cn([C@H]2C[C@H](N=[N+]=[N-])[C@@H](CO)O2)c(=O)[nH]c1=O [ZIDOVUDINE]
- EC50 [6]: 200 nM
- EC50 [2]: 6 nM
- Ratio EC50 [7]: 11

Compound: C=C(C)C12OC3(c4ccccc4)OC1[C@@H]1[C@@H]4O[C@]4(CO)[C@@H](O)[C@]4(O)C(=O)C(C)=C[C@H]4C1(O3)[C@H](C)[C@H]2OC(=O)/C=C/C=C/C=C/CCC (stereo not given in full) [GNIDITRIN]
- EC50 [10]: 74 nM
- Activity (HEK-293T): Non-toxic
- EC50 [12]: 133 nM
